Test results from ChEMBL document CHEMBL4219124, “Alleviating CYP and hERG liabilities by structure optimization of dihydrofuran-fused tricyclic benzo[d]imidazole series - Potent, selective and orally efficacious microsomal prostaglandin E synthase-1 (mPGES-1) inhibitors: Part-2” (Bioorg Med Chem Lett, 2018).

Columns and labels:
CYP2D6 = CYP2D6 (Homo sapiens, UniProt P10635); experiment: (§1) Inhibition of CYP2D6 in human liver microsomes at 10 uM after 20 mins in presence of NADPH by LC-MS/MS analysis; type: ADME; conditions: liver microsomes
Chain of CYP2D6 (P10635 whole entry, canonical isoform): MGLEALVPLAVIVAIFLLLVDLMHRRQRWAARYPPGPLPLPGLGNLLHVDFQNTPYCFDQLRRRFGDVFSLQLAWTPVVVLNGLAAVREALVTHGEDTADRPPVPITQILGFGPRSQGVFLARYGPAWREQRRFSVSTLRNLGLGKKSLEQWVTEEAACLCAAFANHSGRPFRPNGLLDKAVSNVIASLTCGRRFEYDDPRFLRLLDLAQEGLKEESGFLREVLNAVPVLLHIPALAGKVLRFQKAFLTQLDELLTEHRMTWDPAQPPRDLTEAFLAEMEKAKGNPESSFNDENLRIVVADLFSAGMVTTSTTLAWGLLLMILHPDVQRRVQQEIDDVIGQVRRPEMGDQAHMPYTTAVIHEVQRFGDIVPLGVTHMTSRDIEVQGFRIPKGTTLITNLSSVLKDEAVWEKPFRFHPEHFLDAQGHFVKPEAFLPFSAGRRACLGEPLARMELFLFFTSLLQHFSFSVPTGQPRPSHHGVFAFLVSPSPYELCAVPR
Method in brief: (§2)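 Percent inhibition of each CYP isoform by test compound at 10 µM, compared with a no-inhibitor control. Run in triplicate.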

Prostaglandin E synthase [1] = target: T1, Prostaglandin E synthase (Homo sapiens, UniProt O14684); experiment: Inhibition of recombinant human mPGES1 expressed in CHO cells assessed as reduction in PGE2 production using PGH2 as substrate incubated for 10 mins followed by substrate addition measured for 1 min; type: cell-based
T1 sequence (O14684 whole entry): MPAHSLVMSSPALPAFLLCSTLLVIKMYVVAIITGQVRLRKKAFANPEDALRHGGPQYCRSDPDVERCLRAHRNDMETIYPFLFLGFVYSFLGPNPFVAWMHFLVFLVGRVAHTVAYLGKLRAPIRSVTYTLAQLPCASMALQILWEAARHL

CYP2C19 = CYP2C19 (Homo sapiens, UniProt P33261); experiment: Inhibition of CYP2C19 in human liver microsomes at 10 uM after 40 mins in presence of NADPH by LC-MS/MS analysis; type: ADME; method in brief: as §2
Chain of CYP2C19 (P33261 whole entry): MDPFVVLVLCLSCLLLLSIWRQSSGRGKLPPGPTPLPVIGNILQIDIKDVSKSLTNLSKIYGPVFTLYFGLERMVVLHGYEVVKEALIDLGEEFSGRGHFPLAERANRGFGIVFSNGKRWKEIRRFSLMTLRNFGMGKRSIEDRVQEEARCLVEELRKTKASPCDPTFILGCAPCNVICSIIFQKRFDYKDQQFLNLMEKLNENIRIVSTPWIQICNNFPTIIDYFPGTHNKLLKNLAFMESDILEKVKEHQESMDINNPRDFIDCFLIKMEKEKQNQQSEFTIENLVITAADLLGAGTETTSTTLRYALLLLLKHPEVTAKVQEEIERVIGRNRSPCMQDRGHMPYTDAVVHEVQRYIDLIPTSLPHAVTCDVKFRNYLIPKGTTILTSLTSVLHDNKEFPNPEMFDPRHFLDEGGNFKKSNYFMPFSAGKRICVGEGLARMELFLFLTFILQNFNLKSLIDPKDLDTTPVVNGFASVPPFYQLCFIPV

Prostaglandin E synthase [2] = target: T1, Prostaglandin E synthase; experiment: Inhibition of mPGES1 in human A549 cells assessed as reduction in IL-1beta-induced PGE2 production preincubated for 30 mins followed by incubation with IL-1beta for 16 to 20 hrs measured after 10 mins by HTRF assay; type: cell-based
[3] = Metabolic stability in guinea pig liver microsomes assessed as parent compound remaining at 1 uM after 60 mins in presence of NADPH by LC-MS/MS analysis; type: ADME, Cavia porcellus, microsome; conditions: read-out: Stability
Method in brief: (§3)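 Compound incubated 60 min at 37 °C with human, rat or guinea pig liver microsomes; percent parent remaining, triplicates.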

CYP2C9 = CYP2C9 (Homo sapiens, UniProt P11712); experiment: Inhibition of CYP2C9 in human liver microsomes at 10 uM after 20 mins in presence of NADPH by LC-MS/MS analysis; type: ADME; method in brief: as §2
Chain of CYP2C9 (P11712 whole entry): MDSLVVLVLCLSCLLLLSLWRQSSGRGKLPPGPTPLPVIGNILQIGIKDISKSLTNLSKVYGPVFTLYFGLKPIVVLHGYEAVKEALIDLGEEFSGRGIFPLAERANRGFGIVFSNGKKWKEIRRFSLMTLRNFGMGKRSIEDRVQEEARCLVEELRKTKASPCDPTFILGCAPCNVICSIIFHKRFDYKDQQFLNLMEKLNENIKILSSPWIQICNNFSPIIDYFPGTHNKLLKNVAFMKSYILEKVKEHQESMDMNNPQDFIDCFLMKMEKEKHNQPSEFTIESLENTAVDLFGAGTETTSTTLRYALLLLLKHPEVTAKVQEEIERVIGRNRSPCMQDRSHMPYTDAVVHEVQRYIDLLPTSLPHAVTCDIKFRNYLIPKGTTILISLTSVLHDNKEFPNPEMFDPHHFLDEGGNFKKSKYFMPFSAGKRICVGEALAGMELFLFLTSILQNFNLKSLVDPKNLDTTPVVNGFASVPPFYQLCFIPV

[4] = Metabolic stability in human liver microsomes assessed as parent compound remaining at 1 uM after 60 mins in presence of NADPH by LC-MS/MS analysis; type: ADME, microsome; conditions: read-out: Stability; method in brief: as §3
CYP1A2 = target: T2, CYP1A2 (Homo sapiens, UniProt P05177); experiment: Inhibition of CYP1A2 in human liver microsomes at 10 uM after 20 mins in presence of NADPH by LC-MS/MS analysis; type: ADME; method in brief: as §2
T2 sequence (P05177 whole entry): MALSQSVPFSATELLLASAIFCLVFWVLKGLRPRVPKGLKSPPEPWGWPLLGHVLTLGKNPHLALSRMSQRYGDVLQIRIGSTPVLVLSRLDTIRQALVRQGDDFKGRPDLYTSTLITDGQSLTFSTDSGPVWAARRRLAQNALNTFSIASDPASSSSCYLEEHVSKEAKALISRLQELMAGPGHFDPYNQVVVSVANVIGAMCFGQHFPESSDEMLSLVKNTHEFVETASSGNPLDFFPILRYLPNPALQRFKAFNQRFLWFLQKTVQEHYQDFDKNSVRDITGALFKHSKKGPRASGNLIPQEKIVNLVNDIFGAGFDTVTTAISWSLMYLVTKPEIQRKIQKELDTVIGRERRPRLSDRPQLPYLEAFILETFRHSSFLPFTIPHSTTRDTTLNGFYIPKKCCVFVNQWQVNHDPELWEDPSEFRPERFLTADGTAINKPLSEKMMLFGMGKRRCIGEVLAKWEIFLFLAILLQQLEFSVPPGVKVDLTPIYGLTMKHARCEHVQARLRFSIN

CYP3A4 = CYP3A4 (Homo sapiens, UniProt P08684); experiment: Inhibition of CYP3A4 in human liver microsomes at 10 uM after 20 mins in presence of NADPH by LC-MS/MS analysis; type: ADME; method in brief: as §2
Chain of CYP3A4 (P08684 whole entry): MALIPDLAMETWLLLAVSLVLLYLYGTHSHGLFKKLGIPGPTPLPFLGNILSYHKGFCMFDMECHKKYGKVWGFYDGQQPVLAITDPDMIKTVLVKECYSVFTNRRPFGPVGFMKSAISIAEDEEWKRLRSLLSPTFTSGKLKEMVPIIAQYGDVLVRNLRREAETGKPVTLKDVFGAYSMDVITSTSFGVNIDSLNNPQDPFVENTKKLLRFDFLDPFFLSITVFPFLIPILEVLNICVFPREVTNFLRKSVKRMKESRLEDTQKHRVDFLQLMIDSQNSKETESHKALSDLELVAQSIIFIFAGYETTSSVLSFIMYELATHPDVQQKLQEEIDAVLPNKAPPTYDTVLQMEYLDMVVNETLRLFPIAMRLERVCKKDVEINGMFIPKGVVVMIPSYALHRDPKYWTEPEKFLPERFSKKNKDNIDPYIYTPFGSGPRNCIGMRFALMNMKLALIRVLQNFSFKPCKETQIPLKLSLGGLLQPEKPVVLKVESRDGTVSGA

Prostaglandin E synthase [5] = target: T1, Prostaglandin E synthase; experiment: Inhibition of mPGES1 in human whole blood assessed as reduction in LPS-induced PGE2 production measured after 20 to 24 hrs
[6] = Metabolic stability in rat liver microsomes assessed as parent compound remaining at 1 uM after 60 mins in presence of NADPH by LC-MS/MS analysis; type: ADME, microsome; conditions: read-out: Stability; method in brief: as §3
Cytochrome P450 2D6 = Cytochrome P450 2D6 (Homo sapiens, UniProt P10635); experiment: as §1; type: ADME; conditions: microsomes, 20 min, 10 µM; method in brief: as §2
Chain of Cytochrome P450 2D6 (P10635 whole entry): as the sequence (P10635 whole entry, canonical isoform) above

[7] = Protein binding in guinea pig plasma at 10 uM after 5 hrs by equilibrium dialysis based LC-MS/MS analysis; type: ADME, cell-free, Cavia porcellus; conditions: read-out: PPB (converted)
Method in brief: (§4)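 Equilibrium dialysis at 10 μM compound; result expressed as percent bound.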

[8] = Protein binding in human plasma at 10 uM after 5 hrs by equilibrium dialysis based LC-MS/MS analysis; type: ADME, cell-free; conditions: read-out: PPB (converted); method in brief: as §4
[9] = Apparent passive permeability of the compound by PAMPA; type: ADME
Method in brief: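 Passive permeability by PAMPA, using a 2% lecithin in dodecane membrane. Run in triplicate.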

hERG (KCNH2) = hERG (KCNH2) (Homo sapiens, UniProt Q12809); experiment: Inhibition of human ERG at 10 uM by patch clamp assay relative to control
Chain of hERG (KCNH2) (Q12809 whole entry): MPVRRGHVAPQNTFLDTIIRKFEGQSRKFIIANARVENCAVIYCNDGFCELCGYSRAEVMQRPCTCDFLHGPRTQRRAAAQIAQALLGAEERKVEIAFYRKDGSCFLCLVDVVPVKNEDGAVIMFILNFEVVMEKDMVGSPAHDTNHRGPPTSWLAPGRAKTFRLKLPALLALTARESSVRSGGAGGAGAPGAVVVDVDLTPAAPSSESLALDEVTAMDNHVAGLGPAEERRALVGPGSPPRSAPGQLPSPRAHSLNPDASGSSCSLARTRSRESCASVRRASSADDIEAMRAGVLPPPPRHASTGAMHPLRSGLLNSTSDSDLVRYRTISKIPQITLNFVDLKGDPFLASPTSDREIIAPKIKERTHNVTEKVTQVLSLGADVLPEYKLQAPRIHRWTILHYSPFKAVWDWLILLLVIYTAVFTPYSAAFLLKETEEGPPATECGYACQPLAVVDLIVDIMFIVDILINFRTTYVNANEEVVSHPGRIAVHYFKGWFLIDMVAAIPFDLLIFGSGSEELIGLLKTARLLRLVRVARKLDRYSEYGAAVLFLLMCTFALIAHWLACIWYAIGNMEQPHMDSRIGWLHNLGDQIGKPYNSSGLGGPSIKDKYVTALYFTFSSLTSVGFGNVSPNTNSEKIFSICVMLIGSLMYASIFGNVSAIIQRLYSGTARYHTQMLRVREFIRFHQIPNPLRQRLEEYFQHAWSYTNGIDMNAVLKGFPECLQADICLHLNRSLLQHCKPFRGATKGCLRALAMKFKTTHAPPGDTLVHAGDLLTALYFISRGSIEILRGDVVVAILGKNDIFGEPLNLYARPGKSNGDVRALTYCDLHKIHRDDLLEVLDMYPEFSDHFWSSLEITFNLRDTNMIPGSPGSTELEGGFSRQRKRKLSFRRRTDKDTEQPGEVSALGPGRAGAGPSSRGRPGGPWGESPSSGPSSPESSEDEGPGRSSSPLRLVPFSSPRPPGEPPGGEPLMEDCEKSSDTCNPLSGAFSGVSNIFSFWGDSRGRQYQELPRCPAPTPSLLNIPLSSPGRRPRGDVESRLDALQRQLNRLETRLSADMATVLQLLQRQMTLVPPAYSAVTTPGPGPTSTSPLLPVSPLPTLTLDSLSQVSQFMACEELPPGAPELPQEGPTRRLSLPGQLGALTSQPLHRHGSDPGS
Method in brief: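 hERG current measured by patch clamp with test compound at 10 µM; result given as % inhibition.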

| inhibition at 20 min, 10 µM (CYP2D6) | IC50 (Prostaglandin E synthase [1]) | inhibition at 40 min, 10 µM (CYP2C19) | IC50 (Prostaglandin E synthase [2]) | remaining at 1 h, 1 µM [3] | inhibition at 20 min, 10 µM (CYP2C9) | remaining at 1 h, 1 µM [4] | inhibition at 20 min, 10 µM (CYP1A2) | inhibition at 20 min, 10 µM (CYP3A4) | IC50 (Prostaglandin E synthase [5]) | remaining at 1 h, 1 µM [6] | inhibition (INH) (Cytochrome P450 2D6) | fraction unbound at 5 h, 10 µM [7] | fraction unbound at 5 h, 10 µM [8] | Papp [9] | SMILES | inhibition at 10 µM (hERG (KCNH2)) |
| --- | --- | --- | --- | --- | --- | --- | --- | --- | --- | --- | --- | --- | --- | --- | --- | --- |
| 5% | 16 nM | 10% | 3.2 nM | 74% | 26% | 95% | 14% | 21% | 197 nM | 92% | – | – | – | – | CC1(C)Cc2c(c(C(=O)Nc3cc(C4CC4)ccc3F)cc3nc(Nc4c(Cl)cccc4Cl)[nH]c23)O1 | – |
| – | 4.9 nM | 30% | 5.2 nM | 86% | 16% | – | 18% | 17% | 506 nM | – | Not Active | – | – | – | CC1(C)Cc2c(c(C(=O)Nc3ccccc3C(F)(F)F)cc3nc(Nc4c(Cl)cccc4Cl)[nH]c23)O1 | – |
| 7% | 3.6 nM | 22% | 6 nM | 93% | 42% | 100% | 36% | -12% | 1380 nM | 93% | – | – | – | – | CC1(C)Cc2c(c(C(=O)Nc3cc(C4CC4)ccc3F)cc3nc(Nc4c(F)cccc4Cl)[nH]c23)O1 | – |
| 4% | 5.1 nM | 46% | 9.7 nM | 89% | 29% | 93% | 17% | 11% | 536 nM | – | – | < 0.005 | < 0.005 | 0.12 ×10⁻⁶ cm/s | CC1(C)Cc2c(c(C(=O)Nc3ccccc3C(F)(F)F)cc3nc(Nc4c(F)cccc4Cl)[nH]c23)O1 | – |
| – | 5.4 nM | 31% | 10 nM | 80% | 47% | 95% | – | 30% | 876 nM | 97% | – | – | – | – | Cc1cccc(Cl)c1Nc1nc2cc(C(=O)Nc3ccc(F)c(C(F)(F)F)c3)c3c(c2[nH]1)CC(C)(C)O3 | – |
| – | 32 nM | – | 27 nM | – | – | – | – | – | – | – | – | – | – | – | Cc1cccc(Cl)c1Nc1nc2cc(C(=O)Nc3ccc(C(F)(F)F)cn3)c3c(c2[nH]1)CC(C)(C)O3 | – |
| 31% | 10 nM | 24% | – | 55% | 12% | 93% | 14% | -13% | 447 nM | 89% | – | – | – | – | Cc1cccc(Cl)c1Nc1nc2cc(C(=O)Nc3cc(C4CC4)ccc3F)c3c(c2[nH]1)CC(C)(C)O3 | – |
| 16% | 6.1 nM | 38% | 6 nM | 72% | 1% | 82% | 26% | 20% | 270 nM | 91% | – | – | – | 0.31 ×10⁻⁶ cm/s | Cc1cc(C(F)(F)F)ccc1NC(=O)c1cc2nc(Nc3c(F)cccc3Cl)[nH]c2c2c1OC(C)(C)C2 | 16.2% |
| 25% | 4.9 nM | 24% | 4.3 nM | 51% | 47% | 97% | 41% | 19% | 350 nM | 96% | – | – | – | – | Cn1c(Nc2c(F)cccc2Cl)nc2cc(C(=O)Nc3ccc(C4CC4)cc3)c3c(c21)CC(C)(C)O3 | – |
| 6% | 14 nM | 19% | 11 nM | 62% | 46% | 100% | 25% | 34% | 337 nM | – | – | < 0.005 | < 0.005 | – | Cc1cccc(Cl)c1Nc1nc2cc(C(=O)Nc3ccc(C(F)(F)F)cc3)c3c(c2[nH]1)CC(C)(C)O3 | – |
| 14% | 16 nM | 24% | 3.1 nM | 58% | 52% | 68% | 26% | 23% | 177 nM | 71% | – | < 0.005 | < 0.005 | – | Cc1ccc(NC(=O)c2cc3nc(Nc4c(F)cccc4Cl)n(C)c3c3c2OC(C)(C)C3)c(F)c1 | 12.8% |
| – | 25 nM | – | 14 nM | – | – | – | – | – | 955 nM | – | – | – | – | – | CC1(C)Cc2c(c(C(=O)Nc3ccc(C(F)(F)F)cn3)cc3nc(Nc4c(F)cccc4Cl)[nH]c23)O1 | – |
| -1% | 9.2 nM | 22% | 6.3 nM | 68% | 42% | 88% | 31% | 4% | 336 nM | 86% | – | 0.005 | 0.0018 | – | CC1(C)Cc2c(c(C(=O)Nc3cc(C(F)F)ccc3F)cc3nc(Nc4c(F)cccc4Cl)[nH]c23)O1 | – |
| -5% | – | -7% | – | 68% | 44% | 100% | 34% | – | – | 68% | – | – | – | – | Cn1c(Nc2c(F)cccc2Cl)nc2cc(C(=O)Nc3ccc(C(F)(F)F)cc3)c3c(c21)CC(C)(C)O3 | – |
| – | 3.1 nM | 16% | 9.6 nM | 80% | 39% | 100% | – | 37% | 570 nM | – | – | < 0.005 | < 0.005 | – | CC1(C)Cc2c(c(C(=O)Nc3ccc(C(F)(F)F)cc3F)cc3nc(Nc4c(F)cccc4Cl)[nH]c23)O1 | – |
| – | 6.4 nM | 41% | 15 nM | 80% | 35% | 72% | 14% | 24% | 661 nM | – | Not Active | – | – | – | CC1(C)Cc2c(c(C(=O)Nc3c(F)cccc3F)cc3nc(Nc4c(Cl)cccc4Cl)[nH]c23)O1 | – |
| 3% | 12 nM | 10% | 4 nM | 69% | 52% | 58% | 14% | 17% | 673 nM | 66% | – | 0.0035 | 0.0015 | – | Cn1c(Nc2c(F)cccc2Cl)nc2cc(C(=O)Nc3ccc(C(F)(F)F)cn3)c3c(c21)CC(C)(C)O3 | – |
